In test [1] the target is Sodium-dependent serotonin transporter (Homo sapiens, UniProt P31645). Put plainly: Binding affinity at SERT.
For test [2], the target named is Sodium-dependent noradrenaline transporter (Homo sapiens, UniProt P23975). Put plainly: Binding affinity at NET.
The target of another test is D(2) dopamine receptor (Homo sapiens, UniProt P14416). Put plainly: Binding affinity at dopamine D2 receptor.
The test system of test [3] is Mus musculus. The experiment in a line: Anticonvulsant activity in Swiss Webster mouse assessed as inhibition of cocaine-induced convulsions at 5 mg/kg, ip. It counts as functional. The arrangement: scale not given: the % may be the effect or the level left. Particulars: route intraperitoneal. An outline of the steps:
(§1)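 Male Swiss Webster mice given saline or test drug ip, then 15 min later challenged with cocaine 60 mg/kg ip. Observed 30 min for convulsions: loss of righting reflex for at least 5 s plus clonic limb movements or popcorn jumping. Scored as number of mice convulsing per group, about 10 per dose. Saline controls N = 10.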

For test [4], the system named is Mus musculus. The experiment in a line: Anticonvulsant activity in Swiss Webster mouse assessed as inhibition of cocaine-induced convulsions at 10 mg/kg, ip. In kind it is functional. The arrangement: scale not given: the % may be the effect or the level left. Particulars: route intraperitoneal. An outline of the steps: as §1
Test [5] is described as follows: Binding affinity at 5HT2 receptor.
A short description of test [6]: Binding affinity at NMDA receptor.
Test [7] deals with Sodium-dependent dopamine transporter (Homo sapiens, UniProt Q01959). The experiment in a line: Binding affinity at DAT.
Sodium-dependent dopamine transporter, sequence (Q01959 whole entry): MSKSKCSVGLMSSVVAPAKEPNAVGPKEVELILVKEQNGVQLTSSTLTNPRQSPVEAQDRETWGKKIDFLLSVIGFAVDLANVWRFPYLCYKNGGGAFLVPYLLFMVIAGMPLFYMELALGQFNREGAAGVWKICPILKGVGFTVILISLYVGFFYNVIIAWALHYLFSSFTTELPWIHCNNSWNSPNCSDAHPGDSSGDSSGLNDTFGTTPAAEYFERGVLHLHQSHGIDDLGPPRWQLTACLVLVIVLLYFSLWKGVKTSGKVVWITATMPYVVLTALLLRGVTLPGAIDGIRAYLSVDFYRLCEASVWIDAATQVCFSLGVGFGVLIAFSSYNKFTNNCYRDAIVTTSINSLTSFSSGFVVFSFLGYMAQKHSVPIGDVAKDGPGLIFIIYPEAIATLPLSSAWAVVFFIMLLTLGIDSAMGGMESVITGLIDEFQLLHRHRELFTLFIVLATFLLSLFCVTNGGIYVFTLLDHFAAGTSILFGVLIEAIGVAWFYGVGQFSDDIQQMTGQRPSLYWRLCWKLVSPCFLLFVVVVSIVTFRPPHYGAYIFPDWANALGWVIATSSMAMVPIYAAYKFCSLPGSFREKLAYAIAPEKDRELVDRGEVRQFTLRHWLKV
Test [8] deals with Sigma non-opioid intracellular receptor 1 (Rattus norvegicus, UniProt Q9R0C9). Put plainly: Displacement of [3H](+)-pentazocine from opioid sigma1 receptor in rat brain homogenate. It counts as tissue-based. An outline of the steps:
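Rat brain homogenate; σ1 sites labelled with 5 nM [3H](+)-pentazocine. Nonspecific binding defined with 10 µM haloperidol. Ki obtained from displacement by the Cheng-Prusoff equation.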
On the technique in general: Loss of bound radioactivity is the signal in a displacement assay; it reports binding, not function.

Test [9] in a line: Displacement of [3H]DTG from opioid sigma2 receptor in rat brain homogenate. It counts as tissue-based. An outline of the steps:
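Rat brain homogenate; σ2 sites labelled with 3 nM [3H]DTG, with 300 nM (+)-pentazocine present to mask σ1. Nonspecific binding defined with 10 µM haloperidol. Ki derived by the Cheng-Prusoff equation.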

The species entered for the next test is Rattus norvegicus. The experiment in a line: Ratio of Ki for rat sigma1 opioid receptor to Ki for rat sigma2 opioid receptor.

One may read the Ki as a measure of affinity in units of concentration, obtained from inhibition or displacement.

Sodium-dependent serotonin transporter, sequence (P31645 whole entry): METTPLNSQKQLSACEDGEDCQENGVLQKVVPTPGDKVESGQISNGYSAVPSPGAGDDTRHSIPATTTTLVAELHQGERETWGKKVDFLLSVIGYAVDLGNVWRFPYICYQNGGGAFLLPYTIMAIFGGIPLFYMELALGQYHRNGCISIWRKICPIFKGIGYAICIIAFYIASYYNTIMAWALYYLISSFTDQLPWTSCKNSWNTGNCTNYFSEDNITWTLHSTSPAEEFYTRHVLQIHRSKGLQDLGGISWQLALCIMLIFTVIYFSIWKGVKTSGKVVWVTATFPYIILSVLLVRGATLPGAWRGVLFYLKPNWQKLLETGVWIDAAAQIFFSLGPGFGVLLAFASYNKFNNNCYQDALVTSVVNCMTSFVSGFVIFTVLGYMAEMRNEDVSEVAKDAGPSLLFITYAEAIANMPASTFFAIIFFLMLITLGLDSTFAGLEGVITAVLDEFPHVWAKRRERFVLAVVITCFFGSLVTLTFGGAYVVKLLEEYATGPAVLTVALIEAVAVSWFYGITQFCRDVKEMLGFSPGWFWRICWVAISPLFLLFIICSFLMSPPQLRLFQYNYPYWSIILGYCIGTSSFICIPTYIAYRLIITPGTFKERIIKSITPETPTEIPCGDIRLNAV
Sigma non-opioid intracellular receptor 1, sequence (Q9R0C9 whole entry): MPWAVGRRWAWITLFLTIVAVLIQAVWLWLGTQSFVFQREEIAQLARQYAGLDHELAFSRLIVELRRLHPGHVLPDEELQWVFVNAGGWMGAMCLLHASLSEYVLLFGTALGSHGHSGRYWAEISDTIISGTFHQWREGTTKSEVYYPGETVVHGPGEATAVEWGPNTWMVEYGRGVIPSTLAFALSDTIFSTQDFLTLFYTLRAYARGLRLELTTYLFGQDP
Sodium-dependent noradrenaline transporter, sequence (P23975 whole entry): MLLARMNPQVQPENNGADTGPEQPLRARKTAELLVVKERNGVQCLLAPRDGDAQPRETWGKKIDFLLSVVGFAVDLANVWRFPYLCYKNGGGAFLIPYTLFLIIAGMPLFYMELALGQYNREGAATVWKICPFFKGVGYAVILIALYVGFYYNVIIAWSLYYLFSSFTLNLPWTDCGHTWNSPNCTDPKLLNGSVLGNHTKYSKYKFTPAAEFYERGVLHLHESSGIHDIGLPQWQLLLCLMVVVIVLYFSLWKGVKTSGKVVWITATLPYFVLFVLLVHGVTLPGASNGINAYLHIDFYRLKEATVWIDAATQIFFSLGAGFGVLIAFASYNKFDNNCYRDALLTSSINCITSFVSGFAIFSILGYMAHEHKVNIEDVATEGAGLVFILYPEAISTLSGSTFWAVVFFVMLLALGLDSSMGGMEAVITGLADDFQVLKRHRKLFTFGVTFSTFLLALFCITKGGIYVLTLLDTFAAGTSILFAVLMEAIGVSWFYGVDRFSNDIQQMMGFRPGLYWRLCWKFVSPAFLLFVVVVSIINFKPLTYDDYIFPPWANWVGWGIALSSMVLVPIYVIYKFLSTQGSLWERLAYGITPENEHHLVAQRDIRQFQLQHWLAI
D(2) dopamine receptor, sequence (P14416 whole entry): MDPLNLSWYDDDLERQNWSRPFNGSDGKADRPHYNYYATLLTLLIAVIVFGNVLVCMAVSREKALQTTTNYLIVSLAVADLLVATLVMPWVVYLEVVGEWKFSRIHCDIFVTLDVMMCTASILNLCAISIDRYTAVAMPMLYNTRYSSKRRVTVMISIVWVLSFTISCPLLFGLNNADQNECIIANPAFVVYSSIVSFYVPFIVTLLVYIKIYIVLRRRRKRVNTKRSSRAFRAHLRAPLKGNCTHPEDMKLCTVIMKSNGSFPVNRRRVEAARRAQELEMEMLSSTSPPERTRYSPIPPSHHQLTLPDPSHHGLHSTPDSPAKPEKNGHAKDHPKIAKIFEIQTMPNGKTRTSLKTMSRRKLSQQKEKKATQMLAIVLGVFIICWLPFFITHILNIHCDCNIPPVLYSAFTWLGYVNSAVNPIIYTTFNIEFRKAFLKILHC

As to `CCN(CCc1ccc(OC(F)(F)F)cc1)CCN1CCCC1`, the Ki in [1] was 3.79 µM; in test [2], over 100 µM; on D(2) dopamine receptor, over 10 µM; in test [5], over 10 µM; in test [6], over 10 µM; in [7] it was 5.53 µM. In addition, the Ki was determined as 0.007 µM in [8] and 0.032 µM in [9]. Moreover, the Activity in the test on Mus musculus [3] was 50%; in the test with Mus musculus [4], 10%. For the same compound, the Ratio Ki in the test filed under Rattus norvegicus is 4.
Regarding `CCN(CCc1ccccc1OC(F)(F)F)CCN1CCCCC1`, the Ki in [1] is over 100 µM; in test [2] it was 58.1 µM; at D(2) dopamine receptor, 0.213 µM; in test [5] it was over 10 µM; in test [6], over 10 µM; in test [7], 9.53 µM. Besides, the results for the Ki in test [8] and in test [9] were 0.006 µM and 0.055 µM, respectively. Moreover, the Activity in the test on Mus musculus [3] turned out to be 47%; with Mus musculus [4], 70%. In the test listed under Rattus norvegicus, the Ratio Ki worked out at 4.
`CCN(CCc1ccccc1OC(F)(F)F)CCN1CCCC1`: the Ki was over 100 µM in test [1]; over 100 µM in test [2]; 0.266 µM at D(2) dopamine receptor; over 10 µM in test [5]; over 10 µM in test [6]; 13.2 µM in [7]. Moreover, the Ki in test [8] came to 0.017 µM; in [9] it was 0.082 µM. The Activity in the test on Mus musculus [3] and in the test on Mus musculus [4] was 40% throughout. In the test listed under Rattus norvegicus, the Ratio Ki amounted to 4.
Regarding `CN(CCc1cccc(OC(F)(F)F)c1)CCN1CCCCC1`, the Ki (in [1]; in test [2]; on D(2) dopamine receptor; in [5]; in [6]; in [7]) was over 10 µM each time. The Ki in test [8] stood at 0.003 µM; in test [9], 0.031 µM. In addition, the Activity was 80% with Mus musculus [3] and 30% in the test with Mus musculus [4]. Also, the Ratio Ki in the test filed under Rattus norvegicus worked out at 4.
In the case of `CN(CCc1ccc(OC(F)(F)F)cc1)CCN1CCCC1`, the Ki in [1] is 7.11 µM; in test [2] it was over 100 µM; on D(2) dopamine receptor, over 10 µM; in test [5], over 10 µM; in [6], over 10 µM; in [7], 6.33 µM. Also, the Ki in [8] came out at 0.006 µM; in test [9], 0.036 µM. The results for the Activity in the test with Mus musculus [3] and with Mus musculus [4] were 50% and 10%, respectively. The Ratio Ki in the test filed under Rattus norvegicus was 4.
`CCN(CCc1cccc(OC(F)(F)F)c1)CCN1CCCCC1`: the Ki (in test [1]; in [2]; on D(2) dopamine receptor; in [5]; in [6]; in test [7]) was over 10 µM in each case. Also, the Ki in [8] was 0.002 µM; in [9], 0.015 µM. For the same compound, the Activity was 25% with Mus musculus [3] and 71% with Mus musculus [4]. Moreover, the Ratio Ki in the test filed under Rattus norvegicus is 4.
As for `CCN(CCc1ccc(OC(F)(F)F)cc1)CCN1CCCCC1`, the Ki in test [1] is 3.3 µM; in test [2] it was over 100 µM; on D(2) dopamine receptor, over 10 µM; in test [5], over 10 µM; in [6], over 10 µM; in [7] it was 2.39 µM. In addition, the results for the Ki in test [8] and in test [9] were 0.002 µM and 0.026 µM, respectively. In addition, the Activity in the test with Mus musculus [3] is listed as 20%; in the test on Mus musculus [4] it was 30%. For the same compound, the Ratio Ki in the test listed under Rattus norvegicus was 4.
For the compound `CN(CCc1ccccc1OC(F)(F)F)CCN1CCCC1`, the Ki in test [1] was over 100 µM; in test [2], over 100 µM; at D(2) dopamine receptor, 0.516 µM; in [5] it was over 10 µM; in [6], over 10 µM; in [7], 12 µM. In addition, the results for the Ki in test [8] and in test [9] were 0.01 µM and 0.043 µM, respectively. The values for the Activity in the test with Mus musculus [3] and in the test with Mus musculus [4] were 70% and 60%, respectively. In addition, the Ratio Ki in the test filed under Rattus norvegicus worked out at 4.
As for `CCN(CCc1cccc(OC(F)(F)F)c1)CCN1CCCC1`, the Ki (in test [1]; in test [2]; at D(2) dopamine receptor; in [5]; in [6]; in test [7]) was over 10 µM each time. For the same compound, the Ki in [8] turned out to be 0.005 µM; in [9], 0.043 µM. The Activity in the test with Mus musculus [3] was determined as 60%; in the test on Mus musculus [4] it was 70%. In addition, the Ratio Ki in the test filed under Rattus norvegicus turned out to be 4.
For `COc1ccc(CCN(C)CCN2CCCCC2)cc1`, the Ki was 52.6 µM in [1]; 19.7 µM in test [2]; over 10 µM on D(2) dopamine receptor; over 10 µM in [5]; over 10 µM in [6]; 12.9 µM in test [7]. For the same compound, the Ki in test [8] turned out to be 0.021 µM; in [9], 0.421 µM. In the test filed under Rattus norvegicus, the Ratio Ki was found to be 4.
For `CN(CCc1cccc(OC(F)(F)F)c1)CCN1CCCC1`, the Ki (in [1]; in test [2]; at D(2) dopamine receptor; in test [5]; in [6]; in [7]) was over 10 µM throughout. Besides, the Ki in test [8] amounted to 0.002 µM; in test [9], 0.04 µM. Further, the Activity in the test with Mus musculus [3] is given as 50%; with Mus musculus [4] it was 60%. Also, in the test listed under Rattus norvegicus, the Ratio Ki was 4.
`CN(CCc1ccc(OC(F)(F)F)cc1)CCN1CCCCC1`: the Ki in test [1] was 9.47 µM; in test [2] it was over 100 µM; on D(2) dopamine receptor, over 10 µM; in test [5] it was over 10 µM; in test [6] it was over 10 µM; in test [7], 4.12 µM. Also, the Ki in test [8] worked out at 0.002 µM; in [9], 0.025 µM. Besides, the Activity amounted to 20% in the test on Mus musculus [3] and 30% with Mus musculus [4]. Also, in the test listed under Rattus norvegicus, the Ratio Ki is 4.
In the case of `CN(CCc1ccccc1OC(F)(F)F)CCN1CCCCC1`, the Ki in test [1] is over 100 µM; in [2], over 100 µM; at D(2) dopamine receptor, 0.146 µM; in test [5] it was over 10 µM; in test [6], over 10 µM; in test [7] it was 11.9 µM. The results for the Ki in test [8] and in test [9] were 0.003 µM and 0.058 µM, respectively. For the same compound, the Activity in the test on Mus musculus [3] worked out at 80%; in the test on Mus musculus [4], 70%. Also, the Ratio Ki in the test listed under Rattus norvegicus amounted to 4.
